Apaf-1 inh = human Apaf-1 inhibition; O14727; reconstituted apoptosome caspase-3 activity, DEVD-Rh110 fluorescence; inhibition, % at 20 µM; hit rate 0.71% among 330,000; AID 489030; active = inhibition of at least 40% at 20 µM
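Assay system – apoptosome proteins · Medium – Hepes buffer, pH 7.5 · Also added – cytochrome c with DEVD-Rh110 · Timing – 30 min compound preincubation, 50 min activation, room temperature · Detection – Rh110 fluorescence, excitation 480 nm, emission 540 nm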
Rin1-Abl PPI inh = inhibitors of human Rin1-Abl protein interaction | P00519+Q13671 | TR-FRET Rin1/Abl binding, biochemical | inhibition, % at 7.35 µM | hit rate 0.4% among 360,000 | AID 588664; in the data active = inhibition above about 5%, passing the limit was not always enough
UBC13 inh = blocks human UBC13 polyubiquitin chain formation; P61088; TR-FRET; inhibition, % at 20 µM; hit rate 0.47% among 330,000; AID 485273; in the data active = inhibition above about 45%, passing the limit was not always enough; inconclusive = no clear call, values can overlap the other calls
UBC9 SUMO inh = inhibitors of human SUMOylation (UBC9) | hit rate 0.36% among 290,000 | AID 2006 | HTRF SUMOylation assay, SAE1/SAE2 + UBC9, in vitro | P63279 | inhibition, % at 35 µM; in the data active = inhibition above about 50%, passing the limit was not always enough; inconclusive = no clear call, values can overlap the other calls
GSTO1 counter = blocks human GSTO1 in RBBP9 counter-screen; recombinant GSTO1, activity-based probe fluorescence polarization; inhibition, % at 5.96 µM; hit rate 1.1% among 300,000;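 active = inhibition above the campaign mean inhibition plus 3 SD, cut at about 35% in these data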
PAD4 FP inh = inhibitors of human PAD4. AID 485272. Q9UM07. recombinant PAD4, RCA probe fluorescence polarization. inhibition, % at 6.36 µM. hit rate 0.41% among 330,000;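 active = percent inhibition above a cutoff equal to the mean of all tested compounds plus 3 SD, cut at about 15% in these data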
Target sequence (Q9UM07 whole entry, looked up): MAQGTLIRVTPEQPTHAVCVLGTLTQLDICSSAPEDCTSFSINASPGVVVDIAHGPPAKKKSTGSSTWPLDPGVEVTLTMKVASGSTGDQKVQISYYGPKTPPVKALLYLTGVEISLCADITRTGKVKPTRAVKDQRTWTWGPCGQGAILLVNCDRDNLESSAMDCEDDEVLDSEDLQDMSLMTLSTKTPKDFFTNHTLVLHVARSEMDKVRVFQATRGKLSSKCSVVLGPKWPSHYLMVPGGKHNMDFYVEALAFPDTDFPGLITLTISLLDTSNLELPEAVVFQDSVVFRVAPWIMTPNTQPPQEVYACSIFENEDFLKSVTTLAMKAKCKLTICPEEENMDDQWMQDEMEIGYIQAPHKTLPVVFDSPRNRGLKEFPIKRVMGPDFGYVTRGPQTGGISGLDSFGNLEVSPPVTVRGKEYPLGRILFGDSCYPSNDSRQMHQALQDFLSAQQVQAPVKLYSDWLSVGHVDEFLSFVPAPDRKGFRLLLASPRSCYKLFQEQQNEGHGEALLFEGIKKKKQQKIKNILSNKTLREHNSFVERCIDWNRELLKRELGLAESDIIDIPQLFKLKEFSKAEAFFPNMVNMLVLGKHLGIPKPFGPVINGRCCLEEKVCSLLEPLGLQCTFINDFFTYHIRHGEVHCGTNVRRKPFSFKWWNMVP
Casp3 UBC13 ctr = caspase-3 inhibition (UBC13 counter-screen) | AID 488856 | Recombinant caspase-3, Caspase-Glo 3/7 luminescence, 60 min | hit rate 4% among 1,400 | shares compounds with UBC13 inh | inhibition, % at 20 µM;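 active = mean inhibition across replicates above about 26%, limit read from the data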
UBC13 conf = confirmation of human UBC13 polyubiquitin inhibitors | shares compounds with UBC13 inh | UBC13 polyubiquitination, TR-FRET, biochemical | inhibition, % at 10 µM | hit rate 68% among 1,400 | AID 488859; in the data active = inhibition above about 45%; inconclusive = no clear call, values can overlap the other calls
A number is an active result; - = inactive; ? = inconclusive; . = no result given. Shown are actives, neighbours in structure and some others; about 2.2% of the full set was active somewhere.

SMILES	Apaf-1 inh	Rin1-Abl PPI inh	UBC13 inh	UBC9 SUMO inh	GSTO1 counter	PAD4 FP inh	Casp3 UBC13 ctr	UBC13 conf
COc1ccc(NC(=O)c2ccc(-c3c(C)noc3C)c3ccoc23)cc1	.	-	.	.	.	.	.	.
CCC1(C)NC(=O)N(CC(=O)N2CCC(Cc3ccccc3)CC2)C1=O (configuration not stated)	58	-	64	.	.	-	-	-
CN(C)CCCNC(=O)c1ccc(-c2nc(-c3ccc(Cl)cc3)cs2)cc1	-	-	54	-	-	-	-	68
CCc1nc2c(OCC3COc4ccccc4O3)cccn2c1N(C)C(=O)c1cccc(OC)c1 (configuration not stated)	.	-	.	.	.	.	.	.
CNC(=O)c1ccsc1NC(=O)C1CCCN1S(=O)(=O)c1cccs1 (configuration not stated)	-	-	46	.	-	-	-	79
Nc1ccc(-n2nc3ccccc3n2)cc1	-	-	-	.	-	-	.	.
CCOC(=O)C1CCN(Cc2cc(Cl)c3ccccc3c2O)CC1	-	-	-	-	-	-	.	.
Cc1ccc(Nc2nc(NCc3ccco3)c3ccccc3n2)cc1	-	-	51	-	-	-	-	93
CCOC(=O)CSc1nc2ccccc2c(=O)n1CCCCCC(=O)NCc1ccco1	-	-	46.6	-	-	-	-	47.0
Cc1cc(C)c2[nH]c(C(=O)N3CCC(n4nccc4NC(=O)C4CC4)CC3)c(C)c2c1	-	-	-	-	.	.	.	.
Cc1cc(C(C)(C)C)c(O)c(C(C)(C)C)c1	-	-	-	-	-	-	.	.
O=C(Nc1ccc(F)c(Cl)c1)C1CCN(c2ncnc3c2nc2n3CCCCC2)CC1	-	-	74	-	-	-	-	75
NC(=O)CCCn1c(C(=O)c2cc(Cl)c(N)c(Cl)c2)c2ccc([N+](=O)[O-])cc2[n+]1[O-]	-	-	82	.	-	-	-	78
CCOC(=O)Nc1nnc(-c2ccccc2OC)s1	-	-	-	-	-	-	.	.
C#CCOCCOCCOCCNc1nc(N2CCN(C(=O)[C@H](CCC(=O)O)n3cc(C(N)CC(C)C)nn3)CC2)nc(N2CCN(C(=O)[C@H](Cc3cc4ccccc4[nH]3)n3cc(C(N)[C@H](C)CC)nn3)CC2)n1 (some centres not stated)	-	.	-	-	-	-	.	.
COc1cc2sc(-c3ccc(S(C)(=O)=O)cc3)c(C(=O)NCCCCO)c2cc1OC	-	-	46	.	.	-	-	-
Clc1ccc(CN2C3=NCCCN3c3ccccc32)c(Cl)c1	-	-	-	-	-	-	.	.
Nc1ccc2c(c1)C(=O)Cc1ccccc1S2	-	-	58	-	-	-	-	-
CC(C)CNc1ncnc2c1ncn2[C@H]1CN(Cc2ccc(F)cc2)C[C@@H](CO)O1	.	-	.	.	.	.	.	.
CCCOc1ccc(C(=O)NNC(=S)NC(=O)c2ccccc2)cc1	-	-	-	-	-	-	.	.
Cc1ccccc1-c1nnc2c3ccccc3c(C)nn12	-	-	-	-	-	-	.	.
CN(C)C(=O)c1ccc(NC(=O)c2ccccc2SCC(=O)N2CCCC2)cc1	-	-	-	.	.	-	.	.
C[C@H](CO)N1C[C@H](C)[C@@H](CN(C)S(=O)(=O)c2ccccc2)Oc2c(NC(=O)Nc3ccc(C(F)(F)F)cc3)cccc2C1=O	-	-	52	.	.	-	-	-
CN1CCN(C2CCN(Cc3ccc(O)c4ncccc34)CC2)CC1	-	-	60	.	.	-	-	70
Cc1cccc(C)c1OCc1cc(C(=O)N2CCNC(=O)C2)no1	-	-	-	-	-	-	.	.
SMILES	Apaf-1 inh	Rin1-Abl PPI inh	UBC13 inh	UBC9 SUMO inh	GSTO1 counter	PAD4 FP inh	Casp3 UBC13 ctr	UBC13 conf
Cc1cc(C)c2nc(-c3ccccn3)cc(C(=O)n3cccn3)c2c1	-	-	45	-	-	-	-	-
Cn1c(SCC(=O)NCCc2ccccc2)ncc(C(=O)Nc2ccccc2)c1=O	-	-	46	.	-	-	94	-
CC12CCC(C(S(=O)(=O)Nc3ccccc3)C1=O)C2(C)C (configuration not stated)	.	-	.	.	.	.	.	.
CCCC[C@@H](CN[C@H](C)CNC)NCC1CCC(C(C)(C)C)CC1 (some centres not stated)	-	.	61	-	-	-	-	-
CC(=O)c1ccc(OCCCC(=O)NNC(=O)c2ccccn2)cc1	-	-	76	.	.	-	-	66
CCOC(=O)C1CCCN(C(=O)c2ccc3ccccc3c2)CC1 (configuration not stated)	.	-	.	.	.	.	.	.
Cc1cccc(N2CCN(S(=O)(=O)c3c(C(=O)N4CCCCC4)c(C)n(C)c3C)CC2)c1C	-	-	-	-	-	-	.	.
CCC(=O)NC(=S)NNC(=O)c1ccc([N+](=O)[O-])cc1	-	-	68	-	-	-	-	87
COC(=O)c1c(NC(=O)c2nc3ccccc3s2)sc2c1CCN(C(C)=O)C2	-	-	104	-	-	-	-	94
COCc1cc(C)nc2sc(C(=O)Nc3cccc(OC)c3)c(N)c12	-	-	-	-	-	-	.	.
Cc1ccc(S(=O)(=O)N2CCCC(C(=O)NNCC(=O)Nc3cc(F)ccc3F)C2)cc1 (configuration not stated)	-	-	48	-	-	-	-	-
Cc1ccc(Nc2nc3ccc(Cl)cc3n3cnnc23)cc1F	-	-	-	-	-	-	.	.
NC1=NC[C@@H](Cc2ccc(O)cc2)N1CCc1cc(C(F)(F)F)cc(C(F)(F)F)c1	-	-	64	-	-	-	-	-
N#Cc1ccsc1NC(=O)C1CCN(C(=O)c2ccc(F)cc2)CC1	-	-	59	.	.	-	-	-
CCC(=O)N1CCC1(C)C(=O)Nc1ccc2scnc2c1 (configuration not stated)	.	-	.	.	.	.	.	.
COc1ccc(OCC(=O)NNC(=O)c2ccccn2)cc1	-	-	69	-	-	-	-	96
C#CCOCCOCCOCCNc1nc(N2CCN(C(=O)C(Cc3ccc(O)cc3)n3cc(C(N)C(C)CC)nn3)CC2)nc(N2CCN(C(=O)C(Cc3ccc(O)cc3)n3cc(C(N)C(C)CC)nn3)CC2)n1 (configuration not stated)	-	-	49.2	-	-	-	-	-
Oc1ccc(CN2CCN(Cc3ccccc3)CC2)c2cccnc12	-	-	66	.	-	-	-	103
O=C(Nc1ccc(N2CCOCC2)cc1)Nc1ccc2nc(-c3ccco3)c(-c3ccco3)nc2c1	-	-	-	?	-	-	.	.
COCCNC(=O)C1CCCN(C(=O)c2cncc(Br)c2)CC1 (configuration not stated)	.	-	.	.	.	.	.	.
CC[C@@H](C)[C@@H]1CN([C@@H](CN2CCC[C@H]2CN2C(N)=NC[C@H]2CC(C)C)C(C)C)C(=N)N1CCCC1CCCC1	-	-	66	.	.	-	-	58
Cc1ccc2cc3c(nc2c1)N(c1ccccc1)CC3	-	-	46	-	-	-	-	-
Cn1c(-c2ccccc2)cc(=O)c2ccccc21	-	-	-	-	-	-	.	.
